Bioassay records as filed in PubChem BioAssay.
TRPC4 inh: blocks the mouse TRPC4 cation channel | B-score at 10 µM | Q9QUQ5 | HEK293 TRPC4beta/mu-opioid, DAMGO-evoked Fluo4 calcium flux; stronger effect = lower value | 300,000 compounds, 0.39% hits;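 active means B-score over 3 SD under the library average, no early fluorescence shift, positive overall ratio signal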
Target sequence (Q9QUQ5 whole entry, looked up): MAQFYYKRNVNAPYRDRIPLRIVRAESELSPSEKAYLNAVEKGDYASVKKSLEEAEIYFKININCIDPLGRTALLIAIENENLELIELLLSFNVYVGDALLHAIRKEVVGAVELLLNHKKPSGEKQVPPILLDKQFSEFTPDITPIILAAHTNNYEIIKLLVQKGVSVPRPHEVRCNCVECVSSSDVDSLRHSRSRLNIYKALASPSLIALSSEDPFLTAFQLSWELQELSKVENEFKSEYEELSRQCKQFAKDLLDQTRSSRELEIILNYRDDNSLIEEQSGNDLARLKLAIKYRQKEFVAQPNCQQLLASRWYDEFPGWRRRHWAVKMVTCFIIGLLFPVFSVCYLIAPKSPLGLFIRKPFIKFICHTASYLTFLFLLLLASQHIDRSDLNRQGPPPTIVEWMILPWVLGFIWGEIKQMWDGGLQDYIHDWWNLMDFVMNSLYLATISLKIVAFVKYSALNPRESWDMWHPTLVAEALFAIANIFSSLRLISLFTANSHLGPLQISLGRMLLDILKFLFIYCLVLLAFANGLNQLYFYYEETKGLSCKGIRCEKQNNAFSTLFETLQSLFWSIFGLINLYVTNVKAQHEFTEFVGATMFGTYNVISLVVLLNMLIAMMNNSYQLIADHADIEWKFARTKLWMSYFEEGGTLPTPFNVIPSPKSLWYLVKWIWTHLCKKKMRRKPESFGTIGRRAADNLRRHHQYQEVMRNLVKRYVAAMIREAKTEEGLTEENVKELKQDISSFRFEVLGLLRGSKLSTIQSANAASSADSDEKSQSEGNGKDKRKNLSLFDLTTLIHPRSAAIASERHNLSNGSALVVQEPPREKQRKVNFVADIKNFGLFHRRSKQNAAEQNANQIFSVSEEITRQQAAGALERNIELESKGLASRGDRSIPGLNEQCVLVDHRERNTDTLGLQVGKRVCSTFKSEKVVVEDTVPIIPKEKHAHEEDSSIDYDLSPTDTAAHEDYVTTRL
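Assay system: HEK293 cells with stable TRPC4beta plus mu-opioid receptor expression; Probe or stimulus: DAMGO in two steps, submaximal then maximal; Dosing: single-point compound dosing; Measured by: Fluo4 calcium-dye fluorescence, kinetic read; Read-out basis: B score from integrated Fluo4 fluorescence ratio.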
TRPC4 potent: allosterically enhances the mouse TRPC4 cation channel; Q9QUQ5; HEK293 TRPC4beta/mu-opioid, DAMGO EC20, Fluo-4 Ca2+ flux; stronger effect = higher value; B-score at 10 µM; 310,000 compounds, 0.42% hits;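 active means B-score of calcium response area above 5 SD of library B-scores, with initial fluorescence ratio within 5 SD of library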;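 further: B-score of integrated fluorescence ratio over time as area under calcium response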
TRPC6 inhibitor: inhibitors of mouse TRPC6 channel. Q61143. HEK293-TRPC6, membrane potential dye, ACh-evoked depolarization; stronger effect = lower value. B-score at 10 µM. 310,000 compounds, 1.1% hits. AID 2553;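 active means B-score under library mean minus 3 SD, initial fluorescence not abnormally high, positive integrated signal ratio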;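 further: B-score derived from integrated fluorescence ratio over the kinetic read; more negative B-score means stronger inhibition of depolarization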
TRPC6 activator: activates the mouse TRPC6 cation channel; Q61143; HEK293-TRPC6 membrane potential dye fluorescence; stronger effect = higher value; B-score at 10 µM; 310,000 compounds, 0.13% hits; AID 2550;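 active means B-score of the integrated fluorescence ratio above library mean plus 3 SD, and starting fluorescence ratio within library mean plus 5 SD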;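 further: higher score means more depolarization so channel activation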
TRPC4 act: opens the mouse TRPC4 cation channel; Q9QUQ5; HEK293 TRPC4beta/mu-opioid, Fluo4 calcium fluorescence; stronger effect = higher value; B-score at 10 µM; 310,000 compounds, 0.49% hits; AID 2237;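 active means B-score above 5 SD of library B-scores, and initial fluorescence ratio not above library mean plus 5 SD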;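 further: positive B-score marks a calcium rise read as TRPC4 activation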
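Test system: HEK293 cells stably co-expressing mouse TRPC4beta and mu-opioid receptor | Schedule: Fluo4 dye loading 45 min at room temperature, 110 s recording | Measured by: Kinetic Fluo4 calcium fluorescence, 5 s baseline at 1 Hz | Evaluation: B score of integrated ratio | Controls: Buffer (low) and maximal DAMGO (high)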
TRPC4 spec 2: mouse TRPC4 off-target activity of TRPC6 inhibitors, second screen. HEK293 TRPC4/MOR, membrane potential dye fluorescence; channel activated by saturating DAMGO dose. inhibition, % at 10 µM. shares compounds with TRPC6 inhibitor. 920 compounds, 42% hits;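 active means compounds whose fluorescence signal differed from control wells by over 3 SD, either direction, in both duplicate plates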
TRPC4 spec: selectivity of TRPC6 inhibitors: effect on mouse TRPC4 | activity change, negative = inhibition, % at 10 µM | HEK293 TRPC4/mu-opioid, membrane potential fluorescence | shares compounds with TRPC6 inhibitor | AID 2777 | 920 compounds, 61% hits;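 active means rise or fall in signal beyond 3 SD of buffer-only wells in both replicate plates, either sign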;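 further: integrated kinetic ratio of fluorescence range over baseline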
HEK293 MPD ctr 2-1: second counter-screen for TRPC6 inhibitors: parental HEK293 cells; AID 2779; parental HEK293 membrane potential dye fluorescence; maximal acetylcholine challenge after compound addition; signal change vs control, % at 10 µM; shares compounds with TRPC6 inhibitor; 920 compounds, 31% hits;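 active means membrane potential signal moving either way by over 3 SD of the maximum-effect control, in both duplicate plates, meaning non-specific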
HEK293 MPD ctr-1: parental HEK293 nonspecific activity of TRPC6 inhibitors; shares compounds with TRPC6 inhibitor; parental HEK293 membrane potential dye fluorescence; membrane potential signal change, % at 10 µM; 920 compounds, 60% hits;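 active means membrane potential signal shifting up or down by more than 3 SD of buffer-only wells, on both duplicate plates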
HEK293 MPD ctr-2: counter-screen for TRPC6 modulators: effect in parental HEK293 cells. 2,400 compounds, 51% hits. shares compounds with TRPC6 inhibitor. membrane potential signal change, % at 10 µM. membrane potential dye fluorescence;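 active means membrane potential signal moves up or down beyond 5 SD from buffer-only wells, on both duplicate plates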
HEK293 MPD ctr 2-2: second counter-screen for TRPC6 modulators: effect in parental HEK293 cells; shares compounds with TRPC6 inhibitor; membrane potential dye fluorescence; after compound, maximal acetylcholine stimulation; inhibition, % at 10 µM; 2,400 compounds, 14% hits;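 active means membrane potential signal drops by more than 5 SD from the mean control signal, in both duplicate plates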;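 further: plate controls were acetylcholine ECmax control wells for no effect and buffer only wells for full effect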
TRPC4/MOR mod: selectivity of TRPC6 modulators against mouse TRPC4. 2,400 compounds, 69% hits. shares compounds with TRPC6 inhibitor. percent change from control (negative = decrease, positive = increase), % at 10 µM. AID 488927. HEK293 TRPC4/mu-opioid, membrane potential fluorescence;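 active means membrane potential signal moved up or down beyond 5 SD of buffer control wells, in both duplicate plates, actives on both sides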;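 further: plate controls were assay buffer wells for no effect and DAMGO maximal-effect wells for full effect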
TRPC4/MOR inh 2: mouse TRPC4 off-target activity of TRPC6 modulators, second screen. inhibition, % at 10 µM. shares compounds with TRPC6 inhibitor. 2,400 compounds, 55% hits. AID 488928. HEK293 TRPC4/mu-opioid, membrane potential dye fluorescence; stimulated with maximal-effect DAMGO;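 active means drop in membrane potential signal beyond 5 SD of the control wells in both duplicate plates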;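 further: TRPC4 counter screen for TRPC6 hits run under conditions tuned for TRPC6 not TRPC4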
TRPC6 inh conf: confirmation of mouse TRPC6 inhibitors; shares compounds with TRPC6 inhibitor; HEK293-TRPC6, membrane potential dye, ACh-evoked depolarization; inhibition, % at 10 µM; 3,300 compounds, 43% hits;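 active means fluorescence ratio falls more than 5 SD below the full-stimulation control mean, in both duplicate runs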;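 further: integrated fluorescence ratio of peak minus minimum over baseline after agonist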
TRPC6 act confirm: confirmation of mouse TRPC6 activators; shares compounds with TRPC6 inhibitor; HEK293-TRPC6 membrane potential dye fluorescence, FDSS; activation, % at 10 µM; 2,800 compounds, 11% hits; AID 488961;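 active means ratio signal rise beyond 5 SD above unstimulated control wells' mean, seen in both duplicate runs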;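 further: plate controls were buffer EC0 wells for no effect and acetylcholine ECmax response for full effect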
Numbers without * were called inactive; i = inactive; . = no result given. Shown are actives, neighbours in structure and some others; about 2.3% of the full set was active somewhere.

SMILES	TRPC4 inh	TRPC4 potent	TRPC6 inhibitor	TRPC6 activator	TRPC4 act	HEK293 MPD ctr-2	HEK293 MPD ctr 2-2	TRPC4/MOR mod	TRPC4/MOR inh 2	TRPC6 inh conf	TRPC6 act confirm	others
CCN(CC)CC#CCC(O)(c1ccccc1)c1ccccc1	i	i	i	i	i	.	.	.	.	.	.
O=C(NCc1ccco1)c1ccc2ccccc2n1	i	i	-5.1*	i	i	i	i	i	i	44%*	.
O=c1oc2ccccc2nc1/C=C(\O)c1ccccc1	i	i	i	i	i	.	.	.	.	.	.
COC(=O)c1cc(NC(=O)CSc2nnc(N)s2)ccc1Cl	i	i	-7.1*	i	i	i	i	i	i	i	i
COC(=O)C1=NN(C(=O)c2cccc(Br)c2)C(O)(c2ccc(Cl)cc2)C1 (stereo not given)	i	i	i	30*	100*	457%*	i	94%*	i	.	326%*
C/C=C/C=C/C(=O)N1CC[C@]23c4ccccc4N[C@H]4N(C)c5cccc6c5[C@]42CCN([C@H]6C2OC2(C)C)[C@H]13 (stereo not given in full)	i	i	-6.5*	i	i	i	i	i	30%*	66%*	.
O=C(Nc1ccccn1)C(NS(=O)(=O)c1cccc2nsnc12)c1ccccc1 (stereo not given)	i	i	i	i	i	.	.	.	.	.	.
Clc1ccccc1OCCCn1ccnc1	i	i	i	i	i	.	.	.	.	.	.
CC(C)OCCCN1CN(S(=O)(=O)c2cccc(Cl)c2)c2nc3ccccc3nc21	i	i	-5.1*	i	i	i	i	9.5%*	i	i	i
COc1cc(CNCCc2ccccc2F)ccc1OCc1ccc(Cl)nc1	i	i	-7.7*	i	i	.	.	.	.	60%*	i	TRPC4 spec 2=48%*;TRPC4 spec=i;HEK293 MPD ctr 2-1=226%*;HEK293 MPD ctr-1=3.9%*
O=C1O[C@@H]([C@H](O)CO)C(O)=C1O	i	i	i	i	i	.	.	.	.	.	.
COc1ccc(O)c(/C=N/Nc2nc3ccccc3[nH]2)c1	i	i	-5*	i	i	i	i	i	i	i	i
CC(NC(=O)c1ccc(F)cc1)c1ccc2c(c1)CCCC2 (stereo not given)	i	i	-6.1*	i	i	i	i	i	i	i	i
O=C1c2cccc3c(Nc4ccccc4Cl)c([N+](=O)[O-])cc(c23)C(=O)N1CCO	i	i	-10*	i	i	-100%*	i	-26%*	81%*	47%*	i
Cc1ncc(CN2CCN(CCc3ccccc3)C(CCO)C2)s1 (stereo not given)	i	i	i	i	i	.	.	.	.	.	.
O=C1C=C(N2CCOCC2)c2ccccc2C1=O	i	i	i	i	i	.	.	.	.	.	.
CCOC(=O)c1ccc2ncc(C(=O)OCC)c(NCCCN3CCOCC3)c2c1	i	i	-6.8*	i	i	.	.	.	.	i	i	TRPC4 spec 2=i;TRPC4 spec=-16%*;HEK293 MPD ctr 2-1=i;HEK293 MPD ctr-1=-251%*
O=C(CCn1c(=O)[nH]c2ccsc2c1=O)N1CCN(c2cccc(Cl)c2)CC1	i	i	-13*	15*	i	i	i	i	i	56%*	94%*
CCN(CC)CCn1c(=N)n(CCOc2ccccc2)c2ccccc21	i	i	-12*	i	i	.	.	.	.	i	i	TRPC4 spec 2=52%*;TRPC4 spec=15%*;HEK293 MPD ctr 2-1=272%*;HEK293 MPD ctr-1=6.5%*
CCOC(=O)c1cccc(NC(=O)C2(S(=O)(=O)c3ccc(C)cc3)CC2)c1	i	i	i	i	i	.	.	.	.	.	.
Cc1ccc(C(=O)C(C)OC(=O)Cn2[nH]c(=O)c3ccccc3c2=O)cc1C (stereo not given)	i	i	i	i	i	.	.	.	.	.	.
O=C(c1cccs1)N1CCC(c2nc3c(nnn3Cc3c(Cl)cccc3Cl)c(=O)[nH]2)CC1	i	i	-5.4*	i	i	i	i	i	i	i	i
CN(C(=O)CCc1ccccc1F)C1CCCN(Cc2ccccc2F)C1 (stereo not given)	i	i	i	i	i	.	.	.	.	.	.
CC(C(=O)NC(=O)NC1CCCCC1)N1CCN(C(c2ccccc2)c2ccccc2)CC1 (stereo not given)	i	i	i	i	i	.	.	.	.	.	.
CCCCOc1ccc(CSC(=N)N)cc1Cl	i	i	-6.7*	i	i	.	.	.	.	i	i	TRPC4 spec 2=70%*;TRPC4 spec=i;HEK293 MPD ctr 2-1=266%*;HEK293 MPD ctr-1=2.0%*
COc1ccccc1Nc1ncnc2c1c(C)c(C)n2CCCN(C)C	i	i	-5.2*	i	i	-101%*	i	-23%*	74%*	54%*	i
COc1cccc(CNC(=O)CCC2CCCN(C3CCOCC3)C2)c1 (stereo not given)	i	i	i	i	i	.	.	.	.	.	.
COc1ccc(OC)c(C(=O)NC(CC(N)=O)c2ccc(NCCN3CCCCC3)c([N+](=O)[O-])c2)c1 (stereo not given)	i	i	i	i	i	.	.	.	.	.	.
COCCn1c(=S)[nH]c2ccc(N(C)C)cc2c1=O	i	i	i	i	i	.	.	.	.	.	.
N#CC1=C(N)OC2=C(CN(Cc3ccccc3)C/C2=C\c2cccnc2)C1c1cccnc1 (stereo not given)	i	i	i	i	i	.	.	.	.	.	.
